The source made the active and inactive calls. The rule behind the calls is not given here.

The subject of data set [1] is HT-22. Description: Neuroprotective activity in mouse HT22 cells assessed as prevention from tBuOOH-induced oxidative cell death after 3 hrs by MTS assay. The class given is functional, cell-based. The procedure, abridged: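 HT22 cells were seeded at 5.0 × 10^3 per well and cultured overnight, then exposed to 50 μM t-BuOOH (final) plus compound for 3 h. Medium was removed, cells were washed with HBSS and returned to normal medium. MTS was added 24 h after initial treatment, absorbance was read at 490 nm after 2 h, and viability was expressed as percent of untreated cells.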
(Tetrazolium dyes change colour on reduction, which living cells bring about.)

Data set [2] concerns Radical scavenging activity. Description: Antioxidant activity assessed as DPPH free radical scavenging activity at 20 uM. The class given is functional. The procedure, abridged:
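Test agents at 20 μM final, added to 100 μM DPPH in methanol; absorbance at 517 nm monitored immediately for 10 min. Trolox and ascorbic acid served as positive controls, and the rate of absorbance loss was taken as antioxidant potency.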
(In general: DPPH is a stable violet radical that fades when it is reduced.)

Data set [3] has as its system HT-22. Description: Antioxidant activity in mouse HT22 cells assessed as prevention of glutamate-induced GSH depletion at 25 uM. The class given is functional, cell-based. The procedure, abridged: (§1)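 HT22 cells were exposed to 10 mM glutamate plus compound (DMSO stock) for 8 h. Total glutathione (reduced plus oxidized) in the supernatant of the cell homogenate was measured with a glutathione reductase enzymatic recycling kit. GSH reacts with DTNB to give TNB, read at 405 nm.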

Data set [4] relates to HT-22. Description: Antioxidant activity in mouse HT22 cells assessed as prevention of glutamate-induced GSH depletion at 5 uM. In kind it is functional, cell-based. Put shortly: as §1
Data set [5] has as its system Mus musculus. Description: Toxicity in BALB/cByJ mouse assessed as biochemical parameters at 50 mg/kg, ip daily for 3 weeks measured 2 hrs after final injection. The class given is organism-based. Particulars: in vivo. Set-up: dose 50 mg/kg, route intraperitoneal.
For data set [6], the system named is Mus musculus. Description: Toxicity in BALB/cByJ mouse assessed as outward signs of distress at 50 mg/kg, ip daily for 3 weeks measured 2 hrs after final injection. In kind it is organism-based. Also on record: dose 50 mg/kg, route intraperitoneal. Particulars: in vivo.
The test system of data set [7] is Mus musculus. Description: Toxicity in BALB/cByJ mouse assessed as outward signs of pain at 50 mg/kg, ip daily for 3 weeks measured 2 hrs after final injection. The class given is organism-based. Set-up: dose 50 mg/kg, route intraperitoneal. Particulars: in vivo.
For data set [8], the target named is T1, Serine/threonine-protein phosphatase PGAM5, mitochondrial (Mus musculus) (UniProt Q8BX10).
T1 sequence (whole entry): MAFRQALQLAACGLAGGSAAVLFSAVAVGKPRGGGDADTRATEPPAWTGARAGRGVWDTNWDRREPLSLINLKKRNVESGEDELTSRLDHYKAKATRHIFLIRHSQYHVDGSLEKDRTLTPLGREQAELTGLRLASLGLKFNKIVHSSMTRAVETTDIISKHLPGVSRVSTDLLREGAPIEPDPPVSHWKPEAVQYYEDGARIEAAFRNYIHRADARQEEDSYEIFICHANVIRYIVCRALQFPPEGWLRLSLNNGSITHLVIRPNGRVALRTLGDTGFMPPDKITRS
Description: Inhibition of glutamate-induced increase in lower band of PGAM5 in mouse HT22 cells at 125 nM after 16 hrs by Western blotting analysis. In kind it is cell-based. Particulars: HT-22. The procedure, abridged: (§2)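 HT22 cells were treated with 10 mM glutamate plus compound for 16 h, harvested, and lysed in low-salt buffer (50 mM Tris-HCl pH 7.4, 150 mM NaCl, 10% glycerol, Triton X-100, protease/phosphatase inhibitors) for 30 min with a brief sonication. Lysates were run on 4–12% gels and immunoblotted for phospho-Drp1 Ser637, total Drp1, PGAM5, actin and α-tubulin, then analyzed by densitometry.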

The target of data set [9] is Dynamin-1-like protein (Mus musculus) (UniProt Q8K1M6). Description: Inhibition of glutamate-induced decrease in DRP1 phosphorylation at serine 637 in mouse HT22 cells at 125 nM after 16 hrs by Western blotting analysis. Particulars: HT-22. In kind it is cell-based. The procedure, abridged:
as §2
For orientation: Immunoblotting shows a protein as a band on a membrane.

For data set [10], the system named is HT-22. Description: Antioxidant activity in mouse HT22 cells assessed as upregulation of NQO1 protein expression 8 hrs by Western blotting analysis. The class given is functional, cell-based.
Data set [11] concerns HT-22. Description: Antioxidant activity in mouse HT22 cells assessed as upregulation of HO1 protein expression 8 hrs by Western blotting analysis. In kind it is functional, cell-based.
The subject of data set [12] is HT-22. Description: Neuroprotective activity in mouse HT22 cells assessed as reduction of glutamate-induced mitochondrial fragmentation at 250 nM after 8 hrs by Mitotracker DR staining-based fluorescence microscopic analysis. The class given is functional, cell-based. The procedure, abridged: (§3)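 HT22 cells were given 10 mM glutamate plus compound for 8 h, then co-stained with MitoSOX Red (5 μM final) and Mitotracker Deep Red (10 nM final) for 20 min. Cells were washed twice with HBSS and imaged live by fluorescence microscopy in HBSS.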

In data set [13] the test system is HT-22. Description: Neuroprotective activity in mouse HT22 cells assessed as reduction of glutamate-induced mitochondrial superoxide generation at 250 nM after 8 hrs by MitoSOX RED staining-based fluorescence microscopic analysis. The class given is functional, cell-based. Put shortly: as §3
In data set [14] the test system is HT-22. Description: Antioxidant activity in mouse HT22 cells assessed as upregulation of NQO1 gene expression at 250 nM after 16 hrs by qRT-PCR analysis in the absence of glutamate. The class given is functional, cell-based. Put shortly:
(§4)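 HT22 cells were seeded at 3.0 × 10^5 per well and cultured overnight, then treated with or without 10 mM glutamate plus compound (DMSO stock) for 16 h. Cells were trypsinized and washed in cold Ca/Mg-free HBSS. HO-1 and NQO-1 mRNA were measured by qRT-PCR with β2-microglobulin as reference gene, and fold change was calculated by the Livak method.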

In data set [15] the test system is HT-22. Description: Antioxidant activity in mouse HT22 cells assessed as upregulation of HO1 gene expression at 250 nM after 16 hrs by qRT-PCR analysis in the absence of glutamate. In kind it is functional, cell-based. The procedure, abridged: as §4
Data set [16] deals with HT-22. Description: Antioxidant activity in mouse HT22 cells assessed as reduction in glutamate-induced upregulation of HO1 gene expression at 250 nM after 16 hrs by qRT-PCR analysis relative to untreated control. In kind it is functional, cell-based. Put shortly:
as §4

Data set [17] deals with HT-22. Description: Antioxidant activity in mouse HT22 cells assessed as reduction in glutamate-induced upregulation of NQO1 gene expression at 250 nM after 16 hrs by qRT-PCR analysis relative to glutamate-treated control. In kind it is functional, cell-based. The procedure, abridged: as §4
The test system of data set [18] is HT-22. Description: Antioxidant activity in mouse HT22 cells assessed as prevention of glutamate-induced intracellular accumulation of free radicals at 250 nM after 8 hrs by spectrofluorometric analysis. The class given is functional, cell-based. Put shortly:
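HT22 cells were seeded at 5.0 × 10^3 per well and cultured overnight, then given 10 mM glutamate plus compound for 8 h. Rho123 was added at 5 μM final for 20 min, cells were washed twice with HBSS, and oxidized Rho123 fluorescence was read at 500 nm excitation and 536 nm emission.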

For data set [19], the system named is HT-22. Description: Ratio of VK2 IC50 to 2-((4-Chlorobenzyl)amino)naphthalene-1,4-dione IC50 for prevention from glutamate-induced oxidative cell death in mouse HT22 cells. In kind it is functional.
Data set [20] is described as follows: Neurotoxicity in mouse HT22 cells assessed as cell viability after 24 hrs by MTS assay. The class given is toxicity, cell-based, HT-22. As to conditions: read-out: TC50. Put shortly: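 HT22 cells were seeded at 5.0 × 10^3 per well, cultured overnight, and treated with a range of compound concentrations without glutamate for 24 h. MTS was added for 2 h and absorbance read at 490 nm. Viability was expressed as percent of untreated cells, and TC50 was fit from titration curves (7- or 12-point, n = 3–4).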

A short description of data set [21]: Therapeutic index, ratio of cytotoxic TC50 for mouse HT22 cells to neuroprotective PD50 for mouse HT22 cells. As to conditions: read-out: TI. The class given is cell-based, HT-22.
The test system of data set [22] is HT-22. Description: Neuroprotective activity in mouse HT22 cells assessed as prevention from glutamate-induced oxidative cell death by MTS assay. The class given is functional. Put shortly:
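HT22 cells grown in high-glucose DMEM with 10% FBS and antibiotic-antimycotic at 37°C, 5% CO2. Seeded at 5.0 × 10^3 cells/well overnight, then given 10 mM glutamate (final) plus compound from DMSO stock. MTS added 24 h after treatment, 2 h at 37°C, A490 read. Viability taken as % of untreated cells. PC50 from 12-point titrations; experiments repeated at least four times.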

For data set [23], the system named is HT-22. Description: Antioxidant activity in mouse HT22 cells assessed as reduction in glutamate-induced upregulation of HO1 gene expression at 250 nM after 16 hrs by qRT-PCR analysis relative to glutamate-treated control. In kind it is functional, cell-based. The procedure, abridged: as §4
In data set [24] the test system is Mus musculus. Description: Toxicity in BALB/cByJ mouse assessed as weight loss at 50 mg/kg, ip daily for 3 weeks measured 2 hrs after final injection. In kind it is organism-based. Also on record: dose 50 mg/kg, route intraperitoneal. As to conditions: in vivo.
Data set [25] concerns HT-22. Description: Antioxidant activity in mouse HT22 cells assessed as prevention of glutamate-induced GSH depletion at 50 uM. The class given is functional, cell-based. Put shortly: as §1
Data set [26] concerns the target T1, Serine/threonine-protein phosphatase PGAM5, mitochondrial (Mus musculus). Description: Inhibition of glutamate-induced increase in lower band of PGAM5 in mouse HT22 cells at 500 nM after 16 hrs by Western blotting analysis. Particulars: HT-22. The class given is cell-based. The procedure, abridged: as §2
Data set [27] addresses Dynamin-1-like protein (Mus musculus) (UniProt Q8K1M6). Description: Inhibition of glutamate-induced decrease in DRP1 phosphorylation at serine 637 in mouse HT22 cells at 500 nM after 16 hrs by Western blotting analysis. In kind it is cell-based. Particulars: HT-22. Put shortly: as §2

Chain of Dynamin-1-like protein (Mus musculus) (Q8K1M6 whole entry): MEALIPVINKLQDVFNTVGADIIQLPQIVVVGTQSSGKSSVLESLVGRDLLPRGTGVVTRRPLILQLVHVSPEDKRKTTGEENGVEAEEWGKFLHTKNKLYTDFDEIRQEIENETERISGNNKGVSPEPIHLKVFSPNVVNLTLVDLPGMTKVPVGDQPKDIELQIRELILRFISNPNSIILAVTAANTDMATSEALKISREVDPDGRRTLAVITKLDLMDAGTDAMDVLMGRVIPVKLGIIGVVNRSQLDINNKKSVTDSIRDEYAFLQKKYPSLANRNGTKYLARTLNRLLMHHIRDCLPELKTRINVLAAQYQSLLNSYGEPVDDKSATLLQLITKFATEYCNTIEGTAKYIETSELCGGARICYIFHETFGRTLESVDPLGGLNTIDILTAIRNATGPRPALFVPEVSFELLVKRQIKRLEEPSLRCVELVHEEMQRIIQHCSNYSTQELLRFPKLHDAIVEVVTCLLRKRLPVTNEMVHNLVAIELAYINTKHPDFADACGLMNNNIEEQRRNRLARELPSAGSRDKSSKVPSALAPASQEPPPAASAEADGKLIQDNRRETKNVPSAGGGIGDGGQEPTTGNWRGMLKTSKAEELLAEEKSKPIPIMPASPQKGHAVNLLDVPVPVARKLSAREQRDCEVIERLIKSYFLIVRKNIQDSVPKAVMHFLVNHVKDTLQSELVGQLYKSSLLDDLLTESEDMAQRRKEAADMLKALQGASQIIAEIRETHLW

`Cc1c(C)c2c(c(C)c1O)CCC(C)(C(=O)O)O2` (centres undefined): the outcome in data set [1] and in data set [3] was inactive. The result in data set [2] was Active.
Take `COC1=C(OC)C(=O)C(CCCCCCCCCCO)=C(C)C1=O`: in [4], the result was inactive.
For the compound `O=C1C=C(NCc2cccc(Cl)c2)C(=O)c2ccccc21`, the Activity result in [5], in data set [6], in data set [7] and in [24] was “Non-toxic” throughout. Further, the inhibition result in data set [8] and in data set [9] was “Active” each time. Further, the result in data set [1], in data set [12], in data set [13], in [18] and in data set [23] was Active. Also, the result in [10], in [11], in data set [14], in data set [15], in data set [16] and in [17] was inactive. Moreover, the result in data set [2] was inactive. Further, the “Ratio IC50” value in data set [19] was greater than 10. The CC50 at 24 h in [20] is greater than 100 µM. In data set [21], the selectivity ratio is greater than 3230. Moreover, the PD50 in [22] came to 31 nM.
On to `O=C1C=C(NCc2ccccc2)C(=O)c2ccccc21`, for which the Activity entry in data set [5], in data set [6], in data set [7] and in data set [24] was “Non-toxic” in each case. In addition, the inhibition entry in [8] and in data set [9] was “Active” throughout. Moreover, the outcome in data set [1], in data set [12], in [13], in data set [18] and in [23] was Active. The outcome in [10], in [11], in data set [14], in data set [15], in data set [16] and in data set [17] was inactive. Besides, the result in data set [2] was inactive. In data set [20], the CC50 at 24 h was greater than 100 µM. For the same compound, the selectivity ratio in data set [21] is greater than 1140. Also, the PD50 in data set [22] is reported as 88 nM.
With `CN1C(=O)C(Cc2c[nH]c3ccccc23)NC1=S` (centres undefined), in data set [25], the outcome was inactive.
On to `CC(C)=CCC/C(C)=C/CC/C(C)=C/CC/C(C)=C/CC1=C(C)C(=O)c2ccccc2C1=O` [MENATETRENONE], for which the inhibition entry in data set [26] and in data set [27] was “Active” each time. The result in data set [1], in [12], in data set [13], in [18] and in [23] was Active. The result in data set [10], in [11], in data set [14], in data set [15], in [16] and in data set [17] was inactive. In addition, the result in [2] was inactive. Moreover, the CC50 at 24 h in [20] was greater than 100 µM. The PD50 in data set [22] was found to be 432 nM.

Values taken from ChEMBL document CHEMBL2331435, “Structure-activity relationship study of vitamin k derivatives yields highly potent neuroprotective agents” (J Med Chem, 2013).
